In ChEMBL document CHEMBL4130483, “Leishmanicidal and cytotoxic activity of hederagenin-bistriazolyl derivatives” (Eur J Med Chem, 2017):

Key:
SW-1736 = assay: Cytotoxicity against human SW1736 cells assessed as reduction in cell viability incubated fro 96 hrs by SRB assay; format: functional, cell-based; conditions: SW-1736, 96 h
Summary of the method: (§1)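 Sulforhodamine B photometric assay after 96 h treatment. Monolayers were grown in RPMI 1640 with L-glutamine, 10% heat-inactivated FBS and penicillin/streptomycin at 37 °C in humidified 5% CO2. Cut-off was 30 μM, or 60 μM for the parent. EC50 was averaged from at least three independent experiments, each in four replicates. Betulinic acid was the positive standard.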

A-375 = assay: Cytotoxicity against human A375 cells assessed as reduction in cell viability incubated fro 96 hrs by SRB assay; format: functional, cell-based; conditions: A-375, 96 h; summary of the method: as §1
FaDu = assay: Cytotoxicity against human FADU cells assessed as reduction in cell viability incubated fro 96 hrs by SRB assay; format: functional, cell-based
A2780 = assay: Cytotoxicity against human A2780 cells assessed as reduction in cell viability incubated fro 96 hrs by SRB assay; format: functional, cell-based; conditions: A2780, 96 h; summary of the method: as §1
Leishmania infantum [1] = assay: Antileishmanial activity against Leishmania infantum MHOM/BR/70/BH46 intracellular amastigotes infected in canine DH82 cells assessed as as inhibition of cell growth at 1000 uM incubated for 48 hrs by ELISA method; format: functional; conditions: MHOM/BR/70/BH46, DH82, 48 h, read-out: GI
HT-29 = assay: Cytotoxicity against human HT-29 cells assessed as reduction in cell viability incubated fro 96 hrs by SRB assay; format: functional, cell-based; conditions: HT-29, 96 h; summary of the method: as §1
Leishmania infantum [2] = assay: Antiparasitic activity against Leishmania infantum; format: functional, organism-based
[3] = Cytotoxicity in human HepG2 cells assessed as reduction in cell viability incubated for 48 hrs by MTT assay; format: cell-based
Summary of the method: (§2)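 MTT colorimetric assay with microscopic monitoring. CC50 is the concentration cytotoxic to 50% of BGM or HepG2 cells. Potassium antimonyl tartrate trihydrate was the positive control.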

[4] = Cytotoxicity in dog DH82 cells assessed as reduction in cell viability incubated for 48 hrs by MTT assay; format: cell-based, Canis lupus familiaris
Summary of the method: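 DH82 canine macrophage viability was monitored microscopically and by MTT colorimetric assay. CC50 is the concentration cytotoxic to 50% of DH82 cells. Potassium antimonyl tartrate trihydrate was the positive control.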

[5] = Selectivity index, ratio of CC50 for African green monkey BGM cells to IC50 for antileishmanial activity against Leishmania infantum MHOM/BR/70/BH46 intracellular amastigotes infected in canine DH82 cells; format: toxicity, cell-based; conditions: read-out: Ratio CC50/IC50
Summary of the method: (§3)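 SI = CC50 in BGM or HepG2 cells (MTT) divided by the intracellular amastigote IC50.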

[6] = Selectivity index, ratio of CC50 for human HepG2 cells to IC50 for antileishmanial activity against Leishmania infantum MHOM/BR/70/BH46 intracellular amastigotes infected in canine DH82 cells; format: toxicity, cell-based; conditions: read-out: Ratio CC50/IC50; summary of the method: as §3
[7] = Cytotoxicity in African green monkey BGM cells assessed as reduction in cell viability incubated for 48 hrs by MTT assay; format: cell-based; conditions: chlorocebus aethiops; summary of the method: as §2
[8] = Selectivity index, ratio of CC50 for dog DH82 cells to IC50 for antileishmanial activity against Leishmania infantum MHOM/BR/70/BH46 intracellular amastigotes infected in canine DH82 cells; format: toxicity, cell-based; conditions: read-out: Ratio CC50/IC50
Summary of the method: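 SI = CC50 in DH82 macrophages (MTT) divided by IC50 against intracellular L. infantum BH46 amastigotes.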

Row | SMILES | EC50 (SW-1736) | EC50 (A-375) | EC50 (FaDu) | EC50 (A2780) | inhibition of growth at 1000 µM (Leishmania infantum [1]) | EC50 (HT-29) | IC50 (Leishmania infantum [2]) | CC50 at 48 h [3] | CC50 at 48 h [4] | selectivity ratio [5] | selectivity ratio [6] | CC50 at 48 h [7] | selectivity ratio [8]
1 | C=C(C)[C@@H]1CC[C@]2(C(=O)O)CC[C@]3(C)[C@H](CC[C@@H]4[C@@]5(C)CC[C@H](O)C(C)(C)[C@@H]5CC[C@]43C)[C@@H]12 [BETULINIC ACID] | 16.4 µM | 12 µM | 13.4 µM | – | – | – | – | – | – | – | – | – | –
2 | CC1(C)CC[C@]2(C(=O)OCc3cn(Cc4ccccc4Br)nn3)CC[C@]3(C)C(=CC[C@@H]4[C@@]5(C)CC[C@H](O)[C@@](C)(COCc6cn(Cc7ccccc7Br)nn6)[C@@H]5CC[C@]43C)[C@@H]2C1 | > 30 µM | > 30 µM | > 30 µM | > 30 µM | 53.4% | > 30 µM | – | – | – | – | – | – | –
3 | CC1(C)CC[C@]2(C(=O)NCc3cn(Cc4ccccc4[N+](=O)[O-])nn3)CC[C@]3(C)C(=CC[C@@H]4[C@@]5(C)CC[C@H](O)[C@@](C)(CO)[C@@H]5CC[C@]43C)[C@@H]2C1 | – | – | – | – | – | – | 2 to 6 µM | – | – | – | – | – | –
4 | CC1(C)CC[C@]2(C(=O)OCc3cn(Cc4cccc([N+](=O)[O-])c4)nn3)CC[C@]3(C)C(=CC[C@@H]4[C@@]5(C)CC[C@H](O)[C@@](C)(COCc6cn(Cc7cccc([N+](=O)[O-])c7)nn6)[C@@H]5CC[C@]43C)[C@@H]2C1 | > 30 µM | > 30 µM | > 30 µM | > 30 µM | 21.4% | > 30 µM | – | – | – | – | – | – | –
5 | CC1(C)CC[C@]2(C(=O)OCc3cn(Cc4ccccc4)nn3)CC[C@]3(C)C(=CC[C@@H]4[C@@]5(C)CC[C@H](O)[C@@](C)(COCc6cn(Cc7ccccc7)nn6)[C@@H]5CC[C@]43C)[C@@H]2C1 | > 30 µM | > 30 µM | > 30 µM | > 30 µM | 17.7% | > 30 µM | – | – | – | – | – | – | –
6 | CC1(C)CC[C@]2(C(=O)OCc3cn(Cc4ccc(F)cc4F)nn3)CC[C@]3(C)C(=CC[C@@H]4[C@@]5(C)CC[C@H](O)[C@@](C)(CO)[C@@H]5CC[C@]43C)[C@@H]2C1 | – | – | – | – | – | – | 11 µM | – | – | – | – | – | –
7 | Cc1ccc(Cn2cc(COC[C@@]3(C)[C@@H]4CC[C@]5(C)[C@H](CC=C6[C@@H]7CC(C)(C)CC[C@]7(C(=O)OCc7cn(Cc8ccc(C)cc8)nn7)CC[C@]65C)[C@@]4(C)CC[C@@H]3O)nn2)cc1 | > 30 µM | 26.1 µM | > 30 µM | 29.1 µM | 0% | 21.7 µM | – | – | – | – | – | – | –
8 | CC1(C)CC[C@]2(C(=O)OCc3cn(Cc4ccc(Br)cc4)nn3)CC[C@]3(C)C(=CC[C@@H]4[C@@]5(C)CC[C@H](O)[C@@](C)(COCc6cn(Cc7ccc(Br)cc7)nn6)[C@@H]5CC[C@]43C)[C@@H]2C1 | > 30 µM | > 30 µM | > 30 µM | > 30 µM | 9.8% | > 30 µM | – | – | – | – | – | – | –
9 | Cc1cccc(Cn2cc(COC[C@@]3(C)[C@@H]4CC[C@]5(C)[C@H](CC=C6[C@@H]7CC(C)(C)CC[C@]7(C(=O)OCc7cn(Cc8cccc(C)c8)nn7)CC[C@]65C)[C@@]4(C)CC[C@@H]3O)nn2)c1 | > 30 µM | > 30 µM | > 30 µM | > 30 µM | 31.3% | > 30 µM | – | – | – | – | – | – | –
10 | CC1(C)CC[C@]2(C(=O)OCc3cn(Cc4cccc(Br)c4)nn3)CC[C@]3(C)C(=CC[C@@H]4[C@@]5(C)CC[C@H](O)[C@@](C)(COCc6cn(Cc7cccc(Br)c7)nn6)[C@@H]5CC[C@]43C)[C@@H]2C1 | > 30 µM | > 30 µM | > 30 µM | > 30 µM | 7.8% | > 30 µM | – | – | – | – | – | – | –
11 | CC1(C)CC[C@]2(C(=O)O)CC[C@]3(C)C(=CC[C@@H]4[C@@]5(C)CC[C@H](O)[C@@](C)(CO)[C@@H]5CC[C@]43C)[C@@H]2C1 [HEDERAGENIN] | > 60 µM | > 60 µM | > 60 µM | > 60 µM | 55.5% | > 60 µM | 61.6 µM | > 1000 µM | > 1000 µM | 0.9 | > 16.2 | 57 µM | > 10
12 | CC1(C)CC[C@]2(C(=O)OCc3cn(CC(=O)c4ccccc4)nn3)CC[C@]3(C)C(=CC[C@@H]4[C@@]5(C)CC[C@H](O)[C@@](C)(COCc6cn(CC(=O)c7ccccc7)nn6)[C@@H]5CC[C@]43C)[C@@H]2C1 | > 30 µM | > 30 µM | > 30 µM | > 30 µM | 0% | > 30 µM | – | – | – | – | – | – | –
13 | CC1(C)CC[C@]2(C(=O)OCc3cn(Cc4ccccc4[N+](=O)[O-])nn3)CC[C@]3(C)C(=CC[C@@H]4[C@@]5(C)CC[C@H](O)[C@@](C)(COCc6cn(Cc7ccccc7[N+](=O)[O-])nn6)[C@@H]5CC[C@]43C)[C@@H]2C1 | > 30 µM | > 30 µM | > 30 µM | > 30 µM | 35% | > 30 µM | – | – | – | – | – | – | –
14 | CC1(C)CC[C@]2(C(=O)OCc3cn(Cc4ccccc4[N+](=O)[O-])nn3)CC[C@]3(C)C(=CC[C@@H]4[C@@]5(C)CC[C@H](O)[C@@](C)(CO)[C@@H]5CC[C@]43C)[C@@H]2C1 | – | – | – | – | – | – | 32 to 34 µM | – | – | – | – | – | –
15 | CC1(C)CC[C@]2(C(=O)OCc3cn(Cc4ccc(Cl)cc4)nn3)CC[C@]3(C)C(=CC[C@@H]4[C@@]5(C)CC[C@H](O)[C@@](C)(COCc6cn(Cc7ccc(Cl)cc7)nn6)[C@@H]5CC[C@]43C)[C@@H]2C1 | > 30 µM | > 30 µM | > 30 µM | > 30 µM | 1.6% | > 30 µM | – | – | – | – | – | – | –
16 | CC1(C)CC[C@]2(C(=O)OCc3cn(Cc4cccc(Cl)c4)nn3)CC[C@]3(C)C(=CC[C@@H]4[C@@]5(C)CC[C@H](O)[C@@](C)(COCc6cn(Cc7cccc(Cl)c7)nn6)[C@@H]5CC[C@]43C)[C@@H]2C1 | > 30 µM | > 30 µM | > 30 µM | > 30 µM | 41.8% | > 30 µM | – | – | – | – | – | – | –
17 | CC1(C)CC[C@]2(C(=O)OCc3cn(Cc4ccccc4Cl)nn3)CC[C@]3(C)C(=CC[C@@H]4[C@@]5(C)CC[C@H](O)[C@@](C)(COCc6cn(Cc7ccccc7Cl)nn6)[C@@H]5CC[C@]43C)[C@@H]2C1 | > 30 µM | > 30 µM | > 30 µM | > 30 µM | 4.1% | 27 µM | – | – | – | – | – | – | –
18 | CC1(C)CC[C@]2(C(=O)NCc3cn(Cc4ccc(Cl)cc4)nn3)CC[C@]3(C)C(=CC[C@@H]4[C@@]5(C)CC[C@H](O)[C@@](C)(CO)[C@@H]5CC[C@]43C)[C@@H]2C1 | – | – | – | – | – | – | 2 to 6 µM | – | – | – | – | – | –
19 | CC1(C)CC[C@]2(C(=O)OCc3cn(CC(=O)c4ccc5ccccc5c4)nn3)CC[C@]3(C)C(=CC[C@@H]4[C@@]5(C)CC[C@H](O)[C@@](C)(COCc6cn(CC(=O)c7ccc8ccccc8c7)nn6)[C@@H]5CC[C@]43C)[C@@H]2C1 | > 30 µM | > 30 µM | > 30 µM | > 30 µM | 71.5% | > 30 µM | – | – | – | – | – | – | –
